{"source": "ChEMBL document CHEMBL1921744", "about": "“Lipophosphonoxins: new modular molecular structures with significant antibacterial properties” (J Med Chem, 2011)", "key": {"Enterococcus faecium [1]": {"test_system": "Enterococcus faecium", "test": "Antibacterial activity against vancomycin-resistant Enterococcus faecium SR7917", "assay_type": "functional"}, "Enterococcus faecium [2]": {"test_system": "Enterococcus faecium", "test": "Antibacterial activity against Enterococcus faecium ATCC 19434", "assay_type": "functional", "method_in_brief": "(§1)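 Incubation 24/48 h at 37 °C. MIC read as the lowest concentration inhibiting growth. MBC determined by transferring 10 μL from wells onto blood agar, taken as the lowest concentration with no visible growth.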"}, "Enterococcus faecalis [3]": {"test_system": "Enterococcus faecalis", "test": "Antibacterial activity against Enterococcus faecalis ATCC 29212", "assay_type": "functional"}, "Staphylococcus aureus [4]": {"test_system": "Staphylococcus aureus", "test": "Antibacterial activity against Staphylococcus aureus infected in mouse", "assay_type": "functional"}, "Staphylococcus aureus [5]": {"test_system": "Staphylococcus aureus", "test": "Antibacterial activity against methicillin-sensitive Staphylococcus aureus ATCC 29213", "assay_type": "functional", "method_in_brief": "as §1"}, "Enterococcus faecalis [6]": {"test_system": "Enterococcus faecalis", "test": "Antibacterial activity against vancomycin-resistant Enterococcus faecalis SR7914", "assay_type": "functional"}, "Staphylococcus aureus [7]": {"test_system": "Staphylococcus aureus", "test": "Antibacterial activity against methicillin-resistant Staphylococcus aureus SR3637", "assay_type": "functional"}, "[8]": {"test": "Cytotoxicity against human Erythroid progenitor cells assessed as maximum safe concentration after 48 hrs by CellTiter-blue assay", "assay_type": "cell-based", "conditions": "read-out: Activity", "method_in_brief": "(§2)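 Normal human erythroid progenitor cells, expanded from umbilical cord blood, plated at 25000 cells/well immediately before compound addition (added as a 5× predilution in culture medium). Viability by CellTiter-Blue fluorescence 48 h after addition, normalized to untreated cells set as 100%.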"}, "Enterococcus faecalis [9]": {"test_system": "Enterococcus faecalis", "test": "Antibacterial activity against Enterococcus faecalis CCM 4224 after 24 to 48 hrs by microdilution method", "assay_type": "functional", "method_in_brief": "as §1"}, "[10]": {"test": "Cytotoxicity against human Erythroid progenitor cells assessed as cell viability after 48 hrs by CellTiter-blue assay", "assay_type": "cell-based", "method_in_brief": "as §2"}, "Escherichia coli [11]": {"test_system": "Escherichia coli", "test": "Antibacterial activity against permeabilized Escherichia coli DH5[alpha] assessed as log reduction of colony forming unit at 10 uM", "assay_type": "functional, organism-based", "method_in_brief": "(§3)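 Competent (permeabilized) E. coli DH5α cells were mixed with 5 ng pUC18 (ampR) and serially diluted compound or buffer only. Steps: 30 min on ice, heat shock at 42 °C for 90 s, 5 min on ice, then LB without antibiotic for 1 h at 37 °C with shaking. Plated on LB agarose with ampicillin 100 μg/mL overnight at 37 °C. Colonies counted against the no-compound control.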"}, "[12]": {"test": "Induction of apoptosis in human Erythroid progenitor cells assessed as caspase 3/7 activation after 4 hrs by Caspase-Glo 3/7 assay", "method_in_brief": "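Cord-blood-derived human erythroid progenitor cells plated at 25000 cells/well and exposed to compound prediluted in medium. Caspase 3/7 activation read by Caspase-Glo 3/7 luminescence 4 h after addition, normalized to untreated control cells set as 100%.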"}, "Escherichia coli [13]": {"test_system": "Escherichia coli", "test": "Antibacterial activity against Escherichia coli after 24 to 48 hrs by microdilution method", "assay_type": "functional", "method_in_brief": "as §1"}, "Streptococcus agalactiae": {"test_system": "Streptococcus agalactiae", "test": "Antibacterial activity against Streptococcus agalactiae after 24 to 48 hrs by microdilution method", "assay_type": "functional", "method_in_brief": "as §1"}, "Pseudomonas aeruginosa": {"test_system": "Pseudomonas aeruginosa", "test": "Antibacterial activity against Pseudomonas aeruginosa after 24 to 48 hrs by microdilution method", "assay_type": "functional", "method_in_brief": "as §1"}, "Escherichia coli [14]": {"test_system": "Escherichia coli", "test": "Antibacterial activity against permeabilized Escherichia coli DH5[alpha] assessed as cell killing at 25 uM", "assay_type": "functional", "method_in_brief": "as §3"}, "[15]": {"biological_target": "T1, Phospho-N-acetylmuramoyl-pentapeptide-transferase (Mycobacterium tuberculosis, UniProt P9WMW7)", "T1 sequence (P9WMW7 whole entry)": "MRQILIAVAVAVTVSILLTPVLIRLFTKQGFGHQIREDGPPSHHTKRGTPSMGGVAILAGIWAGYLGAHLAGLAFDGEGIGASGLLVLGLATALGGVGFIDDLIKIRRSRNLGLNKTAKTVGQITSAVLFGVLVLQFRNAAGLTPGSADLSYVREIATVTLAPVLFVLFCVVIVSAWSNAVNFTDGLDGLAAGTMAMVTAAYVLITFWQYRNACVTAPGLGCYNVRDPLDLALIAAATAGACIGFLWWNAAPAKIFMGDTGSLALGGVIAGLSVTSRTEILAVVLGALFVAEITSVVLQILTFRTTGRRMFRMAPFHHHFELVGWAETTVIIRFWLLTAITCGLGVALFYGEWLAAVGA", "test": "Inhibition of Mycobacterium tuberculosis MraY translocase"}, "[16]": {"test_system": "Mycobacterium tuberculosis", "test": "Antimycobacterial activity against drug-susceptible Mycobacterium tuberculosis", "assay_type": "functional"}, "Bacillus subtilis": {"test_system": "Bacillus subtilis", "conditions": "at 0.2 mM"}, "Escherichia coli [17]": {"test_system": "Escherichia coli", "test": "Antibacterial activity against permeabilized Escherichia coli DH5[alpha] assessed as log reduction of colony forming unit at 1 mM", "assay_type": "functional, organism-based", "method_in_brief": "as §3"}}, "note": "Activity calls are given as the source filed them. No cut-off for these calls is given here.", "data": [{"molecule": "CC(C)C[C@H](NC(=O)[C@@H](NC(=O)N[C@H](C(=O)O)C(C)C)[C@@H]1CCNC(=N)N1)C(=O)NCCCN[C@H](C(=O)O)[C@H](O[C@@H]1O[C@H](CN)[C@@H](O)[C@H]1O)[C@H]1O[C@@H](n2ccc(=O)[nH]c2=O)[C@H](O)[C@@H]1O", "note": "[MURAMYCIN D2]", "values": [{"measurement": "MIC", "setting": "Enterococcus faecium [1]", "value": "> 64", "unit": "µg/mL"}, {"measurement": "MIC", "setting": "Enterococcus faecium [2]", "value": "> 64", "unit": "µg/mL"}, {"measurement": "MIC", "setting": "Enterococcus faecalis [3]", "value": "> 64", "unit": "µg/mL"}, {"measurement": "ED50", "setting": "Staphylococcus aureus [4]", "value": 1.1, "unit": "mg/kg"}, {"measurement": "MIC", "setting": "Staphylococcus aureus [5]", "value": "> 64", "unit": "µg/mL"}, {"measurement": "MIC", "setting": "Enterococcus faecalis [6]", "value": "> 64", "unit": "µg/mL"}, {"measurement": "MIC", "setting": "Staphylococcus aureus [7]", "value": "> 64", "unit": "µg/mL"}]}, {"molecule": "CCCCCCCCCCCCCCCCCCCCOP(=O)(CCN1C[C@@H](O)[C@H](O)C1)OC[C@H]1O[C@@H](n2ccc(=O)[nH]c2=O)[C@H](O)[C@@H]1O", "note": "(stereo not given in full)", "values": [{"measurement": "MNTC at 48 h", "setting": "[8]", "value": 15.6, "unit": "µg/mL"}, {"measurement": "MIC", "setting": "Enterococcus faecalis [9]", "value": 100, "unit": "µg/mL"}, {"measurement": "IC50", "setting": "[10]", "value": 31, "unit": "µg/mL"}, {"measurement": "Activity", "setting": "Escherichia coli [11]", "value": "Active"}, {"measurement": "Activity", "setting": "[12]", "value": "Non-toxic"}, {"measurement": "MIC", "setting": "Escherichia coli [13]", "value": "> 200", "unit": "µg/mL"}, {"measurement": "MIC", "setting": "Streptococcus agalactiae", "value": 6.25, "unit": "µg/mL"}, {"measurement": "MIC", "setting": "Pseudomonas aeruginosa", "value": "> 200", "unit": "µg/mL"}, {"measurement": "Activity", "setting": "Escherichia coli [14]", "value": 90, "unit": "%"}]}, {"molecule": "CC(C)CCCCCCCC(CC(=O)O[C@H]1CN(C)[C@@H]([C@H](O[C@@H]2O[C@H](CN)[C@@H](O)[C@H]2OS(=O)(=O)O)[C@H]2O[C@@H](n3ccc(=O)[nH]c3=O)[C@H](O)[C@@H]2O)C(=O)N(C)[C@@H]1C(=O)O)OC(=O)CC(C)CC(=O)O", "note": "(stereo not given in full) [LIPOSIDOMYCIN B]", "values": [{"measurement": "IC50", "setting": "[15]", "value": 49.1, "unit": "nM"}]}, {"molecule": "CO[C@@H]1[C@@H](OC)[C@H](C)O[C@@H](OC(=O)C[C@@H](C)CC(=O)O[C@@H](CCCCCCCCCCCC(C)C)CC(=O)O[C@H]2CN(C)[C@@H]([C@H](O[C@@H]3O[C@H](CN)[C@@H](O)[C@H]3O)[C@H]3O[C@@H](n4ccc(=O)[nH]c4=O)[C@H](O)[C@@H]3O)C(=O)N(C)[C@@H]2C(=O)O)[C@@H]1OC", "note": "[CAPRAZAMYCIN B]", "values": [{"measurement": "MIC", "setting": "[16]", "value": 3.13, "unit": "µg/mL"}]}, {"molecule": "Cetyltrimethylammonium bromide", "values": [{"measurement": "inhibition", "setting": "Bacillus subtilis", "value": "Active"}]}, {"molecule": "O=c1ccn([C@@H]2O[C@H](COP(=O)(O)CCN3C[C@@H](O)[C@H](O)C3)[C@@H](O)[C@H]2O)c(=O)[nH]1", "values": [{"measurement": "Activity", "setting": "Escherichia coli [17]", "value": "inactive"}]}]}
